# Bioassay records from PubChem BioAssay.
# Rows were chosen to be rich in hits. Some 3.1% of all compounds tested hit in one or more screens of this group.
# OX1R antag-1 = blocks the human orexin 1 receptor | inhibition, % at 5 µM | CHO/OX1R cells, Fluo-8 calcium fluorescence, orexin A | 330,000 tested, 0.43% active | O43613;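 active = inhibition above its plate's threshold, mean inhibition of all tested compounds on the plate plus 3 SD, cut at about 37% in these data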;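 also: 0% = orexin A challenge wells and 100% = SB-334867-A antagonist wells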
# CHO parental Ca = signal in parental CHO cells, OX1R antagonist counter-screen; parental CHO-K1, ATP-induced calcium, Fluo-8 fluorescence; inhibition, % at 5.6 µM; 330,000 tested, 0.63% active;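 active = inhibition above that plate's mean sample inhibition plus 3 SD, cut at about 26% in these data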;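 also: 0% = ATP-challenged DMSO wells and 100% = DMSO wells without ATP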
#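 Assay system: parental CHO cells; Read-out basis: percent inhibition of ATP-evoked calcium rise, normalized to controls; Benchmarks: ATP and no-ATP DMSO wells; Compound dosing: single nominal dose of 5.6 µM per compound; Signal: Fluo-8 calcium dye fluorescence; Also added: ATP as calcium-mobilizing challenge; Repeats: singlicate.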
# OX1R antag-2 = blocks the human orexin 1 receptor; OX1R-expressing cells, FRET antagonist read-out; inhibition, % at 6.6 µM; 330,000 tested, 1.8% active; AID 485270; in the data active = inhibition mostly above about 38%, no sharp cut-off; inactive = mostly below about 40%;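 also: 0% = agonist challenge alone and 100% = reference antagonist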
# GalR3 antag = antagonists of human GalR3 | inhibition, % at 3 µM | O60755 | HEK293 GalR3-CNG cAMP membrane potential fluorescence; galR3 body fused to GalR1 C-terminus | AID 651719 | 360,000 tested, 0.44% active;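 active = inhibition above the screen-wide average plus 3 SD, cut at about 13% in these data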;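 also: forskolin and galanin both at EC90 stimulate the cells; cAMP rise reported by CNG channel membrane potential dye signal; 0% = forskolin plus galanin with DMSO and 100% = forskolin alone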
# Target sequence (O60755 1-299 limits assumed): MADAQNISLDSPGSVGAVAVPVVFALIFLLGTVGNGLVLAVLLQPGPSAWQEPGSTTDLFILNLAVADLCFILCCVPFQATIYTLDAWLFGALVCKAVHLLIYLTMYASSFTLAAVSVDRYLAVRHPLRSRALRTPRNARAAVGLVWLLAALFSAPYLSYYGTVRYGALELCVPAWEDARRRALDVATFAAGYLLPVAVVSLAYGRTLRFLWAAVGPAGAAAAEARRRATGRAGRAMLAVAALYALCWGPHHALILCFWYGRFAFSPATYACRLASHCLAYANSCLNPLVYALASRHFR
# GPR7 antagonist = human neuropeptides B/W receptor 1 antagonism. GPR7-expressing cells, fluorescence antagonist assay. inhibition, % at 4.4 µM. 290,000 tested, 1.1% active; in the data active = inhibition above about 16%, passing the limit was not always enough;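 also: cells stimulated with the agonist NPW; 0% = agonist with vehicle and 100% = vehicle without agonist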
# Target sequence (P48145 whole entry, looked up): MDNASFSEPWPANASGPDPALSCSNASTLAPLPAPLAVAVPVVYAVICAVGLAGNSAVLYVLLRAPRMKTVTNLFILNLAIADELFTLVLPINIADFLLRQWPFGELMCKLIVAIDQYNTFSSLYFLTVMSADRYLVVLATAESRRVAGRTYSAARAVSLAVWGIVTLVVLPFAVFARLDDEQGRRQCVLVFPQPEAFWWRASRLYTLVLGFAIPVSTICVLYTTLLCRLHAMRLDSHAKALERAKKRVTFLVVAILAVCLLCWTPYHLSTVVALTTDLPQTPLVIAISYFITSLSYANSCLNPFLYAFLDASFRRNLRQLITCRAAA
# GPR7 antag conf = human GPR7 antagonism, confirmation assay; shares compounds with GPR7 antagonist; GPR7-expressing cells, calcium fluorescence antagonist mode; 2,400 tested, 52% active; inhibition, % at 4.4 µM; in the data active = inhibition above about 24%;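 also: stimulated with the GPR7 agonist NPW; 0% = agonist plus vehicle and 100% = vehicle alone without agonist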
# MCHR1 antag = MCHR1 (human) antagonism in GPR7 counter-screen | shares compounds with GPR7 antagonist | MCHR1-expressing cells, fluorescence antagonist assay | inhibition, % at 4.4 µM | 2,400 tested, 62% active; in the data active = inhibition above about 22%;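 also: 0% = vehicle with agonist and 100% = vehicle without agonist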
# * marks the source's active call; other numbers are inactive results; . = no result given.
SMILES,OX1R antag-1,CHO parental Ca,OX1R antag-2,GalR3 antag,GPR7 antagonist,GPR7 antag conf,MCHR1 antag
COc1ccc(/C=N/NC(=O)c2cccc(Br)c2)cc1COc1ccccn1,-25,-19,14,-3,31*,-4,48*
CCOC(=O)CCc1c(C)c2ccc(OCC)c(C)c2oc1=O,-17,1,9,-6,32*,42*,30*
COC(=O)CC#C[C@@H](C)[C@H](NS(=O)(=O)c1ccc(C)cc1)C(C)(C)C,.,.,.,-7,.,.,.
S=C(NCC1CCCO1)N1CCN(c2cccc(Cl)c2)CC1 (stereo unspecified),-14,-6,12,-4,3,.,.
COc1ccc(/C=N/Nc2ncc(-c3ccccc3)cn2)c(OC)c1,-44,-11,23,1,-3,.,.
NC(=Nc1ccccc1)Nc1ccccc1,35,42*,5,-9,101*,98*,108*
Cc1cc(C)cc(OCC(=O)NNC(=O)c2cc3ccccc3o2)c1,-4,-11,9,0,-14,.,.
CC(C)C[C@H]1CN=C(Nc2ccccc2)N1CCCC1CCCC1,-31,-22,9,-13,46*,49*,36*
CCC1(C)Cc2c(sc(NC(=S)NC(=O)c3ccccc3)c2C#N)CO1 (stereo unspecified),3,2,12,-2,-4,.,.
N#Cc1nc(COc2ccc(F)cc2)oc1N1CCC(Cc2ccccc2)CC1,-31,9,10,-7,30*,48*,47*
S=C(NCc1ccccc1)Nc1ccc(Oc2ccccc2)cc1,-9,23,16,0,28*,15,29*
CC1Cc2ccccc2N1S(=O)(=O)c1cccc(C(=O)N2CCCCC2)c1 (stereo unspecified),.,.,.,-4,.,.,.
CC(O)CNc1nc2sc3c(c2c(=O)n1CCc1ccccc1)CCCCC3 (stereo unspecified),-22,-10,7,3,-8,.,.
O=C(OCC(=O)N1CCN(S(=O)(=O)c2ccccc2)CC1)c1ccc([N+](=O)[O-])o1,0,-9,63,5,29*,-5,-1
CCC(C)(C)c1ccc(OCCCC[n+]2ccc(C)cc2)c(C(C)(C)CC)c1,27,24,20,2,69*,74*,83*
CCOC(=O)c1cccc(NC(=O)c2ccc(-n3cnnn3)cc2)c1,5,-7,14,1,.,.,.
CC(C)C[C@H]1CN=C(Nc2ccccc2)N1CCC1CCCC1,-35,-22,22,-5,24,.,.
COc1ccc(-c2cc(C(F)(F)F)nc(N)n2)cc1,-11,7,15,-4,-9,.,.
Nc1nonc1C(=O)NCCNCc1c(OCc2ccccc2F)ccc2ccccc12,2,-5,14,-14,28*,47*,69*
Cc1ccccc1OC(C)C(=O)N1CCC(Cc2ccccc2)CC1 (stereo unspecified),-21,-13,35,-4,28*,19,36*
COc1ccc(OC)c(NS(=O)(=O)c2c(C(=O)N3CCCCCC3)c(C)n(C)c2C)c1,-1,-26,19,-3,45*,28*,11
Clc1ccc(-c2c[n+](Cc3ccc(Cl)cc3Cl)c3n2CCCCC3)cc1,-17,-10,6,-1,23*,26*,27*
O=C(N/N=C/C1CC=CCC1)c1ccc(O)cc1O (stereo unspecified),8,-17,1,-5,3,.,.
CCCCN(C(=O)CNC(=O)c1ccco1)C(C(=O)NC1CCCCC1)c1cccnc1 (stereo unspecified),-19,-13,0,-4,-11,.,.
CCOc1ccc(NCc2cccn2-c2nnc(N3CCC(C(=O)NCCCN4CC(C)CC(C)C4)CC3)s2)cc1 (stereo unspecified),-32,-23,8,-8,-4,.,.
SMILES,OX1R antag-1,CHO parental Ca,OX1R antag-2,GalR3 antag,GPR7 antagonist,GPR7 antag conf,MCHR1 antag
O/N=C/c1cccc[n+]1CCCCCC[n+]1ccccc1/C=N/O,.,.,.,-3,1,.,.
COc1ccc(N(C(=O)C2CCCCC2)S(=O)(=O)c2cccc3cccnc23)cc1,-35,-4,11,-9,21*,1,12
COc1ccc(/C=N/Nc2ccc([N+](=O)[O-])cc2)cc1O,4,7,1,-5,30*,37*,41*
CCOc1ccc(Br)cc1C1=CC(=O)C[C@H](c2ccc(OC)cc2)C1,-15,-15,3,-6,.,.,.
O=C(c1ccc(Cl)c(S(=O)(=O)N2CCc3ccccc32)c1)N1CCN(c2ccccc2O)CC1,-2,-7,11,-4,.,.,.
Cc1cc(OC(C)C(=O)Nc2ccncc2)ccc1Cl (stereo unspecified),23,20,4,-11,-11,.,.
Cc1ccc(/C(N)=N/OC(=O)c2cccc(Cn3cc(C(F)(F)F)ccc3=O)c2)cc1,-27,-10,3,-3,21*,-7,23*
CCOC(=O)C(C(=O)OCC)C(C)(C)/C(C)=N\Nc1ccc([N+](=O)[O-])cc1[N+](=O)[O-],4,-1,32,-4,2,.,.
CC1CCCC(NC(=O)NC(=O)COC(=O)C2=NN(c3ccccc3)C(=O)CC2)C1C (stereo unspecified),-9,-20,2,-3,.,.,.
O=C(O)CP(=O)(c1ccccc1)c1ccccc1,-21,-2,19,-3,-5,.,.
COc1ccccc1OCC(=O)NNC(=O)C1CCN(c2ncnc3sc(C)c(C)c23)CC1,-4,-18,9,-5,.,.,.
O=C(OCn1ncc(Cl)c(Cl)c1=O)c1ccccc1Cl,-4,17,15,-2,2,.,.
Cc1nn(Cc2ccc(C(=O)Nc3ccccc3F)cc2)c(C)c1Cl,-2,-15,11,-7,32*,10,31*
CCCCn1c(SCC(=O)N2CCCCC2C)nc2cc(S(N)(=O)=O)ccc21 (stereo unspecified),-23,-19,20,2,36*,-20,8
O=C(COC(=O)c1ccccn1)NCc1ccccc1Cl,9,-7,13,-2,24*,1,15
COc1ccccc1-n1c(C)c2c(OC)cccc(=O)c2c1C,-17,-8,7,-2,-12,.,.
